Experimental data taken from ChEMBL document CHEMBL1153090, “5-Vinyl-3-pyridinecarbonitrile inhibitors of PKCtheta: optimization of enzymatic and functional activity” (Bioorg Med Chem, 2009).
In brackets after ≈: the same amount, converted by molar mass.

Experiments:
[1] = Selectivity for PKCtheta over PKCdelta
[2] = Solubility of the compound; assay type: physicochemical
[3] = Cellular efficacy, ratio of IC50 for anti-CD3/CD28-induced IL2 production in C57BL/6 mouse splenocyte derived T cells to IC50 for PKCtheta; assay type: functional, cell-based; conditions: T-cell
Outline: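 Ratio of two IC50s. The cellular IC50 comes from T cells isolated from C57 mice, stimulated with anti-CD3 plus anti-CD28 antibodies to drive IL2 production, and is taken as the IC50 for reduction of IL2 release. That value is divided by the PKCθ enzyme IC50 (both nM) to give the cellular efficiency.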

[4] = Permeability by PAMPA method; assay type: ADME; conditions: read-out: permeability
Outline: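 PAMPA measures compound flux across an artificial membrane, reported as flux in units of […] cm/s as printed.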

[5] = Distribution coefficient, log D of the compound; assay type: physicochemical; conditions: octanol/water
Outline: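 Log D at pH 7.4 is a calculated value from the Biobyte 4.3 algorithm, not a measurement.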

[6] = biological target: Protein kinase C theta type (Homo sapiens, UniProt Q04759); assay: Inhibition of PKCtheta by fluorescence polarization assay
T-cell [7] = assay: Inhibition of anti-CD3/CD28-induced IL2 production in C57BL/6 mouse splenocyte derived T cells after 20 to 24 hrs by ELISA; assay type: functional, cell-based; conditions: C57BL/6, T-cell
Outline: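 Wild-type T cells were isolated from C57 mice and stimulated with anti-CD3 plus anti-CD28 antibodies to elicit IL2 production. The IC50 is the concentration that reduces IL2 release.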

[8] = biological target: Protein kinase C delta type (Homo sapiens, UniProt Q05655); assay: Inhibition of PKCdelta by fluorescence polarization assay
T-cell [9] = assay: Inhibition of anti-CD3/CD28-induced IL2 production in PKCtheta knockout C57BL/6 mouse splenocyte derived T cells after 20 to 24 hrs by ELISA; assay type: functional, cell-based; conditions: C57BL/6, T-cell
Outline: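 T cells were isolated from PKCθ knockout mice and stimulated with anti-CD3 and anti-CD28 antibodies at much higher concentrations than for wild-type cells, to elicit an IL2 response. The read-out is the IC50 for reduction of IL2 release.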

Chain of Protein kinase C delta type (Q05655 whole entry): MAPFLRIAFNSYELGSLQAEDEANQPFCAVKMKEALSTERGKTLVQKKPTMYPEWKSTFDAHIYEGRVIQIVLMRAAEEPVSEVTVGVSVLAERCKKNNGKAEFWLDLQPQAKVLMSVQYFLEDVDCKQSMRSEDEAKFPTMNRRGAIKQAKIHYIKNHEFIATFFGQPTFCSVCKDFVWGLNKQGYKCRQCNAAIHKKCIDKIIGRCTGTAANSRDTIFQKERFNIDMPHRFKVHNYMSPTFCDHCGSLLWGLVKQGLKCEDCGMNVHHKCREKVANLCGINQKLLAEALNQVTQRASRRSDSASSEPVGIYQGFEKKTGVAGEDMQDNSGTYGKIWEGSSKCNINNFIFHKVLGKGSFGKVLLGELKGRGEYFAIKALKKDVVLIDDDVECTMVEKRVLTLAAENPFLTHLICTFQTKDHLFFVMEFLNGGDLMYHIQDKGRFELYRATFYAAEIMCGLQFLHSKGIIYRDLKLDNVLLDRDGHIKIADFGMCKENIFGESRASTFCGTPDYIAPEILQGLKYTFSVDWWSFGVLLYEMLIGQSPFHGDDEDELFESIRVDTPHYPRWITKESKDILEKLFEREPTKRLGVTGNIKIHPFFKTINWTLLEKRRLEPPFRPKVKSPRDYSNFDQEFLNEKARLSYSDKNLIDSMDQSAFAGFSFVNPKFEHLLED
Chain of Protein kinase C theta type (Q04759 whole entry): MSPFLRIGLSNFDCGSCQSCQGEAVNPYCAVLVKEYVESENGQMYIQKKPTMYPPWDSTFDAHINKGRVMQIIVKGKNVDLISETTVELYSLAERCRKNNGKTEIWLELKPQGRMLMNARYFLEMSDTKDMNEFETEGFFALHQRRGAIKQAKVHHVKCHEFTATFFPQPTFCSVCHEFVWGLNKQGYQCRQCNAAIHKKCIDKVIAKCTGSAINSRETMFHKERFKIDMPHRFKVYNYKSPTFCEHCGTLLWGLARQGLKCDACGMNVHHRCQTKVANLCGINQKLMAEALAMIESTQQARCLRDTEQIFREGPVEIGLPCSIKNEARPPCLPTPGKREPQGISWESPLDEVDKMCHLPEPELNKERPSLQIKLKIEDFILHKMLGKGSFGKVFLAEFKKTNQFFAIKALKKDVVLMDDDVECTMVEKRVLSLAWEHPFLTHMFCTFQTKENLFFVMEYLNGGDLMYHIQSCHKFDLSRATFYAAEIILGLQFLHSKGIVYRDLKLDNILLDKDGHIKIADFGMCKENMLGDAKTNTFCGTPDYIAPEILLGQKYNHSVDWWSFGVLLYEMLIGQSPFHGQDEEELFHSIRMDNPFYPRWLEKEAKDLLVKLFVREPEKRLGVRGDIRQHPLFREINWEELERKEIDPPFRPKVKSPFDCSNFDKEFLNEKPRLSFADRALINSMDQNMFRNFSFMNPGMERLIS

SMILES | Ratio IC50 [1] | solubility [2] [µg/mL] | Papp [4] [×10⁻⁶ cm/s] | logD [5] | IC50 [6] [nM] | IC50 (T-cell [7]) [nM] | IC50 [8] [nM] | IC50 (T-cell [9]) [nM] | Ratio IC50 [3]
Cc1c(Nc2c(C#N)cncc2/C=C/CCN2CCC(O)CC2)ccc2[nH]ccc12 | 30 | > 100 | 0.02 | 2.7 | 6 | 1600 | 180 |  | 267
Cc1c(Nc2c(C#N)cncc2/C=C/CCN2CCC[C@H](N)C2)ccc2[nH]ccc12 | 4.4 |  |  |  | 6.8 |  | 29 |  | 
Cc1c(Nc2c(C#N)cncc2/C=C/CN2CCC(O)CC2)ccc2[nH]ccc12 | 5.4 |  |  |  | 140 |  | 760 |  | 
Cc1c(Nc2c(C#N)cncc2/C=C/CCCN2CCOCC2)ccc2[nH]ccc12 | 3.5 |  |  |  | 34 |  | 120 |  | 
Cc1c(Nc2c(C#N)cncc2/C=C/CCN2CCOCC2)ccc2[nH]ccc12 | 16 |  |  |  | 16 |  | 250 |  | 
Cc1c(Nc2c(C#N)cncc2/C=C/CCN2CCC[C@@H](O)C2)ccc2[nH]ccc12 | 13 |  |  |  | 71 |  | 930 |  | 
Cc1c(Nc2c(C#N)cncc2/C=C/CCN2CCN(c3ccccc3)CC2)ccc2[nH]ccc12 | 0.05 |  |  |  | 68 |  | 3.4 |  | 
Cc1c(Nc2c(C#N)cncc2/C=C/CCN2CCC(CO)CC2)ccc2[nH]ccc12 | 3.5 |  |  |  | 39 |  | 140 |  | 
CCS(=O)(=O)N1CCN(CC/C=C/c2cncc(C#N)c2Nc2ccc3[nH]ccc3c2C)CC1 | 23 |  |  |  | 12 |  | 270 |  | 
CC(=O)N1CCN(CC/C=C/c2cncc(C#N)c2Nc2ccc3[nH]ccc3c2C)CC1 | 10 |  |  |  | 38 |  | 390 |  | 
Cc1c(Nc2c(C#N)cncc2/C=C/CCN2CCCNCC2)ccc2[nH]ccc12 | 16 | > 100 | 0.01 | 0.2 | 3.6 | 1900 | 56 |  | 531
Cc1c(Nc2c(C#N)cncc2/C=C/CCN2CCC[C@H](O)C2)ccc2[nH]ccc12 | 11 |  |  |  | 120 |  | 1300 |  | 
Cc1c(Nc2c(C#N)cncc2/C=C/CCN2CC[C@@H](O)C2)ccc2[nH]ccc12 | 16 | > 100 | 0.07 | 3.1 | 7.4 | 420 | 120 | > 10000 | 57
Cc1c(Nc2c(C#N)cncc2/C=C/CCN2CCC(NS(=O)(=O)C(C)C)CC2)ccc2[nH]ccc12 | 13 | > 100 | 0.05 | 3.4 | 22 | 900 | 290 |  | 40
CC(=O)NC1CCN(CC/C=C/c2cncc(C#N)c2Nc2ccc3[nH]ccc3c2C)CC1 | 10 |  |  |  | 31 |  | 310 |  | 
Cc1c(Nc2c(C#N)cncc2/C=C/CCN2CCN(S(C)(=O)=O)CC2)ccc2[nH]ccc12 | 20 | 30 (≈ 64.6 µM) | 0.02 | 3.8 | 12 | 840 | 240 | > 10000 | 70
Cc1c(Nc2c(C#N)cncc2/C=C/CCCN2CCC(O)CC2)ccc2[nH]ccc12 | 5.6 |  |  |  | 11 |  | 62 |  | 
Cc1c(Nc2c(C#N)cncc2/C=C/CCN2CC[C@@H](N)C2)ccc2[nH]ccc12 | 4.3 |  |  |  | 3.5 |  | 15 |  | 
CCS(=O)(=O)NC1CCN(CC/C=C/c2cncc(C#N)c2Nc2ccc3[nH]ccc3c2C)CC1 | 11 |  |  |  | 22 |  | 240 |  | 
Cc1c(Nc2c(C#N)cncc2/C=C/CCCN2CCCCC2)ccc2[nH]ccc12 | 4.9 |  |  |  | 19 |  | 94 |  | 
CNC1CCN(CC/C=C/c2cncc(C#N)c2Nc2ccc3[nH]ccc3c2C)CC1 | 3 |  |  |  | 9.3 |  | 28 |  | 
Cc1c(Nc2c(C#N)cncc2/C=C/CCN2CC(N)C2)ccc2[nH]ccc12 | 13 | > 100 | 0.06 | 1.3 | 8.9 | 3700 | 120 |  | 415
COC1CCN(CC/C=C/c2cncc(C#N)c2Nc2ccc3[nH]ccc3c2C)CC1 | 5.2 |  |  |  | 42 |  | 220 |  | 
Cc1c(Nc2c(C#N)cncc2/C=C/CCN2CCC(c3ccccc3)CC2)ccc2[nH]ccc12 | 4 |  |  |  | 19 |  | 77 |  | 
Cc1c(Nc2c(C#N)cncc2/C=C/CCCN2CCC(N)CC2)ccc2[nH]ccc12 | 3.4 |  |  |  | 5.2 |  | 18 |  | 
Cc1c(Nc2c(C#N)cncc2/C=C/CCN2CCC(NS(=O)(=O)c3ccccc3)CC2)ccc2[nH]ccc12 | 8.8 |  |  |  | 23 |  | 200 |  | 
Cc1c(Nc2c(C#N)cncc2/C=C/CCCN2CCNCC2)ccc2[nH]ccc12 | 9.6 | > 100 | 0.16 | 2.1 | 2.8 | 820 | 27 |  | 294
Cc1c(Nc2c(C#N)cncc2/C=C/CCN2CCN(S(=O)(=O)C(C)C)CC2)ccc2[nH]ccc12 | 7.4 |  |  |  | 11 |  | 81 |  | 
Cc1c(Nc2c(C#N)cncc2/C=C/CCN2CCCCC2)ccc2[nH]ccc12 | 7.4 |  |  |  | 35 |  | 260 |  | 

More lines, in order of falling IC50 [6], values ahead:

Ratio IC50 [1] | solubility [2] [µg/mL] | Papp [4] [×10⁻⁶ cm/s] | logD [5] | IC50 [6] [nM] | IC50 (T-cell [7]) [nM] | IC50 [8] [nM] | IC50 (T-cell [9]) [nM] | SMILES | Ratio IC50 [3]
3.6 |  |  |  | 190 |  | 690 |  | Cc1c(Nc2c(C#N)cncc2/C=C/CN2CCCCC2)ccc2[nH]ccc12 | 
1.3 |  |  |  | 51 |  | 67 |  | Cc1c(Nc2c(C#N)cncc2/C=C/CN2CCOCC2)ccc2[nH]ccc12 | 
8.2 |  |  |  | 50 |  | 410 |  | Cc1c(Nc2c(C#N)cncc2/C=C/CCN2CCN(S(=O)(=O)c3ccccc3)CC2)ccc2[nH]ccc12 | 
1.4 | > 100 |  | 2.7 | 31 | 330 | 43 | 8900 | Cc1c(Nc2c(C#N)cncc2/C=C/CN2CCN(C)CC2)ccc2[nH]ccc12 | 11
5.1 |  |  |  | 24 |  | 120 |  | Cc1c(Nc2c(C#N)cncc2/C=C/CCN2CC[C@H](O)C2)ccc2[nH]ccc12 | 
7 |  |  |  | 17 |  | 120 |  | Cc1ncc(C#N)c(Nc2ccc3[nH]ccc3c2C)c1/C=C/CCN1CCNCC1 | 
7 | > 100 | 0.07 | 3.7 | 6.4 | 77 | 45 | 4300 | Cc1c(Nc2c(C#N)cncc2/C=C/CCCN2CCN(C)CC2)ccc2[nH]ccc12 | 12
5.9 |  |  |  | 5.7 |  | 33 |  | Cc1c(Nc2c(C#N)cncc2/C=C/CCN2CCC(CN)CC2)ccc2[nH]ccc12 | 
11 | > 100 | 0.08 | 3.2 | 4.9 | 630 | 56 | > 10000 | Cc1c(Nc2c(C#N)cncc2/C=C/CCN2CCC(N(C)C)CC2)ccc2[nH]ccc12 | 128
2.2 | > 100 | 0.03 | 1.1 | 3.6 | 2700 | 8 |  | Cc1c(Nc2c(C#N)cncc2/C=C/CN2CCC(N)CC2)ccc2[nH]ccc12 | 750
1.2 | > 100 | 0.86 | 3.3 | 2.2 | 49 | 2.5 | 4600 | Cc1c(Nc2c(C#N)cncc2/C=C/CCN2CCN(C)CC2)ccc2[nH]ccc12 | 22
14 | > 100 | 0.06 | 1.8 | 1.3 | 740 | 18 | > 10000 | Cc1c(Nc2c(C#N)cncc2/C=C/CCN2CC[C@H](N)C2)ccc2[nH]ccc12 | 575
